Compound activity: PubChem, Sanford-Burnham Center for Chemical Genomics
SENP8 block-1 – inhibitors of human SENP8 protease; inhibition, % at 20 µM; Q96LD8; 0.64% of 360,000 active; recombinant SENP8, Nedd8 substrate fluorescence; AID 602440; in the data active = inhibition mostly above about 40%, no sharp cut-off; inactive = mostly below about 27%
SENP8 block-2 – inhibitors of human SENP8 protease. inhibition, % at 10 µM. purified SENP8, Z-RLRGG-aminoluciferin cleavage, luminescence. AID 2540. 1.2% of 330,000 active; in the data active = inhibition above about 50%
SENP7 inh – SENP7 protease inhibition; Q9BQF6; inhibition, % at 5 µM; 1.5% of 330,000 active; AID 434973; recombinant SENP7, Z-RLRGG-aminoluciferin luminescence, 40 min;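 active = inhibition above about 50% at the single test dose, limit read from the data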
SENP1 FRET inh – SENP1 (human) catalytic domain inhibition. Q9P0U3. recombinant SENP1 catalytic domain, CyPet-SUMO1-YPet FRET cleavage. inhibition, % at 10 µM. 0.21% of 360,000 active. AID 624204;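 active = inhibition at least 30% at 10 µM, raw YFP signal under a set limit, fluorescence ratio 0.5 to 1.5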
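Material: hSENP1 catalytic domain, recombinant; medium: Tris pH 8 with BME, BSA, NP40 and catalase; compound: single concentration of 10 µM compound, 0.5% DMSO final; technique: FRET read of cyan and yellow fluorescence; timing: 50 min enzyme reaction, room temperature, light-protected; reagent: SFCypet-SUMO1-SFYpet substrate at 25 nM; control set: no-enzyme low, enzyme-DMSO high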
SENP6 block – blocks the human protease SENP6. inhibition, % at 10 µM. Recombinant SENP6 catalytic domain, aminoluciferin luminescence. 1.8% of 330,000 active. Q9GZR1;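 active = inhibition above about 50% at the single tested dose, limit read from the data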
Target sequence (Q9GZR1 628-1112 limits assumed): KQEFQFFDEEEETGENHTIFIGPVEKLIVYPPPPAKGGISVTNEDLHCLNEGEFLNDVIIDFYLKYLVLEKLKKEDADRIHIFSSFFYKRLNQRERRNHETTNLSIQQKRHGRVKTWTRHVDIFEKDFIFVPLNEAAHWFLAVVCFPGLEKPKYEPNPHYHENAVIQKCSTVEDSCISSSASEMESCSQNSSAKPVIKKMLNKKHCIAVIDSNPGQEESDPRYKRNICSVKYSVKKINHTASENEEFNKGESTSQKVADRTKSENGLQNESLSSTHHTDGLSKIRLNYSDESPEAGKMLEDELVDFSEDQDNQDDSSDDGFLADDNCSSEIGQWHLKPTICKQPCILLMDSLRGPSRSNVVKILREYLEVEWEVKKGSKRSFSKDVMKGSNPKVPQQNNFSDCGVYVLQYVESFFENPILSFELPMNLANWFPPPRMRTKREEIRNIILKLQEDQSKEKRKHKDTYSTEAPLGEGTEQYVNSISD
SENP8 conf – human SENP8 inhibition, confirmed; 40% of 6,200 active; inhibition, % at 12.5 µM; AID 488912; Recombinant SENP8, Z-RLRGG-aminoluciferin luminescence, 60 min; shares compounds with SENP7 inh;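 active = mean inhibition across replicates above about 50%, limit read from the data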
SENP6 confirm – human SENP6 inhibition, confirmed; shares compounds with SENP7 inh; AID 488915; inhibition, % at 12.5 µM; recombinant SENP6, Z-RLRGG-aminoluciferin luminescence; 58% of 6,200 active
SENP7 conf – confirmation of human SENP7 protease inhibitors. 69% of 6,200 active. inhibition, % at 12.5 µM. AID 488917. recombinant SENP7, Z-RLRGG-aminoluciferin luminescence, 40 min. shares compounds with SENP7 inh
Casp3 SENP sel – caspase-3 inhibition (SENP selectivity assay) | shares compounds with SENP7 inh | purified caspase-3, Z-DEVD-aminoluciferin luminescence, 60 min | inhibition, % at 12.5 µM | 60% of 6,200 active | AID 488918;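 active = mean inhibition above about 50%, limit read from the data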
Target sequence (P42574 28-227 limits assumed): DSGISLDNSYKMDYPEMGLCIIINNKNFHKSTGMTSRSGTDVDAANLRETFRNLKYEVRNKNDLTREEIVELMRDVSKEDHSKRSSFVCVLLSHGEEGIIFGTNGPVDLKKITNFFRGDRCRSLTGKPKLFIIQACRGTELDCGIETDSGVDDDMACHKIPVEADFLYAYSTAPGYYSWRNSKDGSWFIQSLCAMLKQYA
SENP luc ctr – counter-screen for SENP inhibitors: luminescence interference; AID 488919; inhibition, % at 12.5 µM; 39% of 6,200 active; Pre-incubated SENP8/Z-RLRGG-aminoluciferin, luciferase luminescence interference; shares compounds with SENP7 inh;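 active = mean inhibition above about 50% when retested at one dose, limit read from the data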
Numbers stand for hits; 0 = inactive; - = not tested or not shown. In the library only some 2.5% were active in any assay of this set; here they are far more common.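 Rule for the calls, unless noted: active = mean inhibition above about 50% in the one-dose retest (limit read from the data); inactive = the rest.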

SMILES	SENP8 block-1	SENP8 block-2	SENP7 inh	SENP1 FRET inh	SENP6 block	SENP8 conf	SENP6 confirm	SENP7 conf	Casp3 SENP sel	SENP luc ctr
Cc1ccc(-n2ncc3ccccc3c2=O)cc1Cl	0	0	0	0	0	-	-	-	-	-
O=S(=O)(Cc1ccc(Cl)cc1)NCc1ccc2c(c1)OCO2	0	0	0	0	0	-	-	-	-	-
O=C(NN=c1c(=O)c2ccccc2c1=O)c1ccccc1	69.3	71.2	83.8	0	75.8	0	70.9	0	0	0
COCCn1c(C)cc(C(=O)COC(=O)c2n[nH]c3ccccc23)c1C	0	82	86	0	71	94	94	100	92	87
O=C(NCCCNC(=O)c1cnccn1)c1cccc(F)c1	0	0	0	0	0	-	-	-	-	-
O=C(Nc1ccc(F)cc1)C(c1ccccc1OC(F)(F)F)N1CCN(C(=O)c2ccco2)CC1 (centres undefined)	0	-	-	0	-	-	-	-	-	-
COc1ccc(CC(=O)Nc2cccc(/C(C)=N/NC(=O)C3(C)CC3(Br)Br)c2)cc1 (centres undefined)	0	0	0	0	0	-	-	-	-	-
c1ccc2c3c(cc(N4CCOCC4)c2c1)OC1(N2CCOCC2)CCCCC1O3 (centres undefined)	0	0	0	0	80	0	0	0	0	0
CC(=O)NCCNc1nc(NCC2CC2)nc2cc(-c3ccccc3)sc12	0	-	-	0	-	-	-	-	-	-
Cc1ccc(C(=O)n2c(N)nc3ccccc32)cc1	0	91.4	97.0	0	86.2	89.8	94.7	100.8	96.2	65.5
O=C(O)c1ccc(-c2noc(-c3ccc(F)cc3)n2)cc1	0	94.4	95.4	0	98.1	97.9	98.3	102.2	98.0	96.4
Cc1ccc(-n2c(C)cc(C(=O)COC(=O)c3c(C)noc3C)c2C)cc1	0	0	52	0	68	52	58	82	59	0
Fc1cccc(/C=N/Nc2ccc3ccccc3n2)c1	0	91.4	94.5	0	95.3	93.6	94.2	100.4	81.7	0
O=C1/C(=C/c2ccc(F)cc2)CCC1C1CCCC1 (centres undefined)	0	62	62	0	0	0	0	0	54	0
Cc1ccc(Cc2c(C3CCCCC3)nc3cc(C)c(Br)c(C)n23)cc1	0	-	-	0	-	-	-	-	-	-
O=C(Nc1ccc(N2CCCCCC2)cc1)c1ccc[nH]1	0	56.1	0	0	66.1	0	0	0	0	0
Cc1ccccc1N=C1N=C(N)c2ccccc21	0	0	0	0	0	-	-	-	-	-
CCOC(=O)CCS(=O)(=O)c1ccc(-c2ccc(S(=O)(=O)CCC(=O)OCC)cc2)cc1	0	0	58	0	0	0	0	0	0	0
O=C(CCCC(=O)c1ccc(O)cc1)c1ccc(O)cc1	0	88.6	73.8	0	93.0	91.5	91.5	100.7	92.4	91.5
CC(NC(=O)C(=O)NN=C1CCCC1)c1ccccc1 (centres undefined)	0	0	0	0	0	-	-	-	-	-
C(=N\Nc1ccccn1)/c1ccc2c(c1)OCCO2	0	71.6	83.2	0	85.6	81.2	80.1	96.6	84.1	0
O=C(CC(NC(=O)OCc1ccccc1)C(=O)OCc1ccccc1)OCc1ccccc1 (centres undefined)	0	-	-	0	-	-	-	-	-	-
Clc1ccc(/C=N/NC(=Nc2ccccc2)c2ccccn2)c(Cl)c1	0	0	0	0	0	-	-	-	-	-
CCSc1nn2c(=O)c3ccccc3nc2s1	0	0	0	0	58	0	0	70	76	0
Cc1ccc2c(C)c(C)c(=O)n(C)c2c1	0	-	-	0	-	-	-	-	-	-
SMILES	SENP8 block-1	SENP8 block-2	SENP7 inh	SENP1 FRET inh	SENP6 block	SENP8 conf	SENP6 confirm	SENP7 conf	Casp3 SENP sel	SENP luc ctr
O=C(O)COc1ccccc1C=NNC(=O)c1ccccc1NS(=O)(=O)c1cccs1	0	0	0	0	0	-	-	-	-	-
Cc1ccc([N+](=O)[O-])cc1S(=O)(=O)Nc1ccc(C(=O)N2CCN(C(=O)c3ccco3)CC2)cc1	0	0	0	0	0	-	-	-	-	-
O=C(Nc1ccc2c(c1)CCC2)c1cccs1	0	62	78	0	0	83	87	96	83	83
O=C(O)CSCC(=O)N(c1ccccc1)c1ccccc1	0	0	0	0	0	-	-	-	-	-
N#Cc1c(Cl)nsc1NC(=O)c1ccccc1	0	0	0	0	0	-	-	-	-	-
COC(=O)CCCC(=O)NC1CCCc2c1cnn2-c1ccc(F)cc1F (centres undefined)	0	0	0	0	0	-	-	-	-	-
c1ccc2nc(-c3nccs3)ccc2c1	0	0	0	0	0	-	-	-	-	-
c1ccc(-c2nnc(-c3ccccc3)nn2)cc1	0	83.4	96.2	0	87.8	0	0	0	0	0
COc1ccc(/C=C2\SC(=S)N(CCCC(=O)N3CCOCC3)C2=O)cc1	0	69	72	0	82	83	76	91	63	60
Cc1ccc(C(=O)Nc2ccc3ncccc3c2)cc1	0	80	90	0	82	83	84	97	87	88
CCN(CC)CCNC(=O)c1ccc(NC(=O)c2ccc(F)cc2F)cc1	0	0	0	0	0	-	-	-	-	-
COc1cccc2sc(Nc3nnc(-c4ccc(F)cc4)o3)nc12	0	0	0	0	75.4	0	0	86.2	66.2	0
O=C(COC(=O)c1cccs1)c1ccc2ccccc2c1	0	63	78	0	0	0	64	89	0	54
Cc1cc(-c2ccc(C(=O)O)s2)cnc1N	0	0	0	0	0	-	-	-	-	-
Cc1cc(-c2nc3ccccc3s2)ccc1N	0	-	-	0	-	-	-	-	-	-
CC1Cc2ccccc2N1C(=O)/C=C/c1cccc(F)c1 (centres undefined)	0	51.1	54.8	0	0	0	73.9	90.4	60.9	55.0
Cc1ccc(-n2nc3ccc(NC(=O)c4ccco4)cc3n2)cc1	0	0	0	0	0	-	-	-	-	-
CCc1ccc(C2CC3C(CN2S(=O)(=O)c2ccc(C)cc2)C(=O)CC(c2ccc(CC)cc2)N3S(=O)(=O)c2ccc(C)cc2)cc1 (centres undefined)	0	-	-	0	-	-	-	-	-	-
O=C(c1cc(-c2ccc(Cl)cc2Cl)on1)N1CCCC1	0	78	75	0	87	0	0	51	0	0
O=C(N/N=C/c1ccccc1Cl)c1nc2ccc([N+](=O)[O-])cc2c(=O)[nH]1	0	75	0	0	57	0	53	0	50	0
Cc1cccc(C#Cc2ccccc2)n1	0	84	90	0	91	0	73	96	82	0
COc1ccc(-c2nc3cc([N+](=O)[O-])ccc3o2)cc1	0	0	77	0	0	0	0	0	59	0
COc1ccc(/C=C/c2c([N+](=O)[O-])c(=O)n(C)c(=O)n2C)cc1OC	0	0	0	0	0	-	-	-	-	-
